According to ChEMBL document CHEMBL2417428, “Cytotoxic psammaplysin analogues from a Suberea sp. marine sponge and the role of the spirooxepinisoxazoline in their activity” (2013):

Legend:
Type in all cases: functional
[1] = test system: NUGC-3; test: Cytotoxicity against human NUGC3 cells after 48 hrs by sulforhodamine B assay; conditions: NUGC-3, 48 h
In short: (§1)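 Cells seeded in 96-well plates with test compounds or doxorubicin control and incubated 48 h. Fixed with 50% trichloroacetic acid, stained with 0.4% sulforhodamine B in 1% acetic acid, and washed with 1% acetic acid. Bound dye was extracted with 10 mM Tris base (pH 10.5) and absorbance read at 540 nm for growth inhibition.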

[2] = test system: HCT-15; test: Cytotoxicity against human HCT15 cells after 48 hrs by sulforhodamine B assay; conditions: HCT-15, 48 h; in short: as §1
[3] = test system: PC-3; test: Cytotoxicity against human PC3 cells after 48 hrs by sulforhodamine B assay; conditions: PC-3, 48 h; in short: as §1
[4] = test system: MDA-MB-231; test: Cytotoxicity against human MDA-MB-231 cells after 48 hrs by sulforhodamine B assay; conditions: MDA-MB-231, 48 h; in short: as §1
[5] = test system: ACHN; test: Cytotoxicity against human ACHN cells after 48 hrs by sulforhodamine B assay; in short: as §1
[6] = test system: NCI-H23; test: Cytotoxicity against human NCI-H23 cells after 48 hrs by sulforhodamine B assay; conditions: NCI-H23, 48 h; in short: as §1

SMILES | GI50 [1] | GI50 [2] | GI50 [3] | GI50 [4] | GI50 [5] | GI50 [6]
NCCCOc1c(Br)cc(CCN)cc1Br [MOLOKA'IAMINE] | > 70 µM | > 70 µM | > 70 µM | > 70 µM | > 70 µM | > 70 µM
COC1=C(Br)C[C@@]2(OC=C1Br)ON=C(C(=O)NCCCOc1c(Br)cc(CCN)cc1Br)[C@H]2O (relative stereo) | 3.8 µM | 3.9 µM | 6.9 µM | 4.3 µM | 5.1 µM | 12.4 µM
COc1cccc2c1C(=O)c1c(O)c3c(c(O)c1C2=O)C[C@@](O)(C(=O)CO)C[C@@H]3O[C@H]1C[C@H](N)[C@H](O)[C@H](C)O1 [DOXORUBICIN] | 0.51 µM | 1.4 µM | 0.52 µM | 1.8 µM | 2 µM | 1.9 µM
COC1=C(Br)C[C@]2(OC=C1Br)ON=C(C(=O)NCCCOc1c(Br)cc(C(O)CN/C=C3/C(=O)CC(Cl)C3=O)cc1Br)[C@@H]2O (mixture of isomers) [19-HYDROXYPSAMMAPLYSINE X] | 4 µM | 3.5 µM | 2.1 µM | 0.8 µM | 2.5 µM | 3.5 µM
N#CC(=O)NCCCOc1c(Br)cc(CCN)cc1Br [CERATINAMINE] | > 70 µM | > 70 µM | > 70 µM | > 70 µM | > 70 µM | > 70 µM
COC1=C(Br)C[C@@]2(OC=C1Br)ON=C(C(=O)NCCCOc1c(Br)cc(C(O)CN)cc1Br)[C@H]2O (relative stereo) | 2.5 µM | 4 µM | 2.7 µM | 0.53 µM | 1.6 µM | 3.7 µM
NCCCOc1c(Br)cc(C(O)CN)cc1Br (configuration not stated) [HYDROXYMOLOKA'IAMINE] | > 70 µM | > 70 µM | > 70 µM | > 70 µM | > 70 µM | > 70 µM
COC1=C(Br)C[C@@]2(OC=C1Br)ON=C(C(=O)NCCCOc1c(Br)cc(C(O)CNC(=O)CCCCCCCCCCCC(C)C)cc1Br)[C@H]2O (some centres not stated) | 26 µM | 24 µM | 25 µM | 21 µM | 27 µM | 27 µM
COC1=C(Br)C[C@@]2(OC=C1Br)ON=C(C(=O)NCCCOc1c(Br)cc(C(O)CNC=C3C(=O)C=CC3=O)cc1Br)[C@H]2O (some centres not stated) [19-HYDROXYPSAMMAPLYSINE E] | 2.3 µM | 3.8 µM | 1.4 µM | 0.51 µM | 2.3 µM | 3.6 µM
N#CC(=O)NCCCOc1c(Br)cc(C(O)CN)cc1Br (configuration not stated) | > 70 µM | > 70 µM | > 70 µM | > 70 µM | > 70 µM | > 70 µM
COC1=C(Br)C[C@@]2(OC=C1Br)ON=C(C(=O)NCCCOc1c(Br)cc(CCNC=C3C(=O)C=CC3=O)cc1Br)[C@H]2O | 4 µM | 7.4 µM | 3.7 µM | 3.9 µM | 10.3 µM | 7 µM
COC1=C(Br)C[C@]2(OC=C1Br)ON=C(C(=O)NCCCOc1c(Br)cc(CCN/C=C3/C(=O)CC(Cl)C3=O)cc1Br)[C@@H]2O (mixture of isomers) | 3.5 µM | 3.3 µM | 2.3 µM | 1.2 µM | 3.3 µM | 6.4 µM
